Variants at the floor of the assay were thinned out.
B1: tRNA (parent)
chain: GUUCCGUUGGCGUAAUGGUAACGCGUCUCCCUCCUAAGGAGAAGACUGCGGGUUCGAGUCCCGUACGGAACG

Variants of: B1
Experiment: yeast fitness relative to wild type (ratio to wild type); higher = fitter; tRNA-Arg(CCU), competitive growth, 37 C, YPD
How it was run: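 Genotype frequency changes were the basis for Darwinian fitness relative to wild type. The frequencies came from 100-nucleotide paired-end sequencing of gene amplicons from the start population and each end population of pooled yeast strains with tRNA-Arg(CCU) gene variants at the native locus. Competition ran in YPD at 37°C for 24 hours in six replicates, genotypes needed ≥ 100 starting reads, and estimates < 0.5 were set to 0.5.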
With GUUCCGUUGGCGUAAUGGUAACGGGUCGGCCUCCUAAGGAGAAGACUGCGGGUUCGAGUCCCGUACGGAACG [C24G U28G C29G] the yeast fitness was ≤ 0.5.
GUUCCGUUGGCGUAAUGGUAACGGGUCUCCCCCCUAAGGAGGAGACUGCGGGUUCGAGUCCCGUACGGAACG [C24G U32C A42G] gave a yeast fitness of 0.574.
In the case of GUUCCGUUGGCGUAAUGGUAACGGGUCUCCCUCCAAAGGCGAAGACUGCGGAUUCGAGUAGCGUACGGAACG [C24G U35A A40C G52A C60A C61G], the yeast fitness is reported as ≤ 0.5.
In the case of GUUCCGUUGGCGUAAUGGUAACGGGUCUCCCUCCGAAGGAGAAGACUCCGGGUUCGAGUCCCGUAUGGAACG [C24G U35G G48C C66U], the yeast fitness is reported as ≤ 0.5.
For GUUCCGUUGGCGUAAUGGUAACGGGUCUCCCUCCUAAGGAGAAGACUGCGGGUCCGAGUCCCGUACCGAACG [C24G U54C G67C], the yeast fitness was ≤ 0.5.
GUUCCGUUGGCGUAAUGGUAACGGGUCUCCCUCCUAAGGAGAAGACUGCGGGUGCGAGUCCCAUACGGAACG [C24G U54G G63A] showed a yeast fitness of 0.553.
In the case of GUUCCGUUGGCGUAAUGGUAACGGGUCUCCCUCCUAAGGAGAAGACUGCGGGUUCGAGACCCGUACGGAACG [C24G U59A], the yeast fitness is reported as 0.552.
In the case of GUUCCGUUGGCGUAAUGGUAACGGGUCUCCCUCCUAAGGAGAAGACUGCGGGUUCGAGACCCGUACGGAUCG [C24G U59A A70U], the yeast fitness is reported as ≤ 0.5.
In the case of GUUCCGUUGGCGUAAUGGUAACGGGUCUCCCUCCUAAGGAGAAGACUGCGGGUUCGAGUCCCGAAAGGAACG [C24G U64A C66A], the yeast fitness is reported as ≤ 0.5.
With GUUCCGUUGGCGUAAUGGUAACGUGUCUCCCUCCUCAGGAGAUGACUGCGGGUUCGAGUCUCGUACGGAACG [C24U A36C A43U C61U] the yeast fitness was ≤ 0.5.
With GUUCCGUUGGCGUAAUGGUAACGUGUCUCCCUCCUUAGGAGAAGAGUGCGGGUUCGAGUCCAGUACGGCACG [C24U A36U C46G C62A A69C] the yeast fitness was ≤ 0.5.
With GUUCCGUUGGCGUAAUGGUAACGUGUCUCCCUCCUACGGAGAAGACUGCCGGUUCGAGUCCCGUACGGUACG [C24U A37C G50C A69U] the yeast fitness was ≤ 0.5.
GUUCCGUUGGCGUAAUGGUAACGUGUCUCCCUCCUAGGGAGAGGACUGCGGGUUCGAGUCCCGUACGGAACG [C24U A37G A43G] gave a yeast fitness of 0.516.
For GUUCCGUUGGCGUAAUGGUAACGUGUCUCCCUCCUAGGGAGAAGUCUGCGGGUUUGAGUCCCGUACGGAACG [C24U A37G A45U C55U], the yeast fitness was 0.708.
With GUUCCGUUGGCGUAAUGGUAACGUGUCUCCCUCCUAGGGAGAAGACUGCGGGUUCGAGUCCCGUACGGAUCG [C24U A37G A70U] the yeast fitness was 0.536.
Variant GUUCCGUUGGCGUAAUGGUAACGUGUCUCCCUCCUAUGGAGAAGACUGCGGGUUCGAGUCCCGUACGGAACG [C24U A37U] has a yeast fitness of 0.652.
With GUUCCGUUGGCGUAAUGGUAACGUGUCUCCCUCCUAAGGCGAAGACUACGGGUUCGAGUCCCGUACGGAACG [C24U A40C G48A] the yeast fitness was 0.634.
In the case of GUUCCGUUGGCGUAAUGGUAACGUGUCUCCCUCCUAAGGAGCAGACUGCGGGUUCGAGUCCCGUACGGAACG [C24U A42C], the yeast fitness is reported as 0.994.
In the case of GUUCCGUUGGCGUAAUGGUAACGUGUCUCCCUCCUAAGGAGUAGAAUGCGGGUUUGAGUCGCGUACGGCACG [C24U A42U C46A C55U C61G A69C], the yeast fitness is reported as ≤ 0.5.
GUUCCGUUGGCGUAAUGGUAACGUGUCUCCCUCCUAAGGAGUAGACUGCGGGUUCGAGUCUCGUACGGAACG [C24U A42U C61U] gave a yeast fitness of 0.641.
With GUUCCGUUGGCGUAAUGGUAACGUGUCUCCCUCCUAAGGAGUAGACUGCGGCUUCGAGUCCCGUACGGAACG [C24U A42U G52C] the yeast fitness was 0.578.
Variant GUUCCGUUGGCGUAAUGGUAACGUGUCUCCCUCCUAAGGAGACGACUGCGGGUUCGAGUCCCGUACGGAACG [C24U A43C] has a yeast fitness of 0.786.
In the case of GUUCCGUUGGCGUAAUGGUAACGUGUCUCCCUCCUAAGGAGAUGACUGCGGGUUCAAGUCCCGUACGGAACG [C24U A43U G56A], the yeast fitness is reported as 0.837.
With GUUCCGUUGGCGUAAUGGUAACGUGUCUCCCUCCUAAGGAGAAGCCUGCGGGUUCGAGUCCCGUACGGAACG [C24U A45C] the yeast fitness was 0.971.
For GUUCCGUUGGCGUAAUGGUAACGUGUCUCCCUCCUAAGGAGAAGCCUGCGGGUUCGAGUCCCGUACGGCACG [C24U A45C A69C], the yeast fitness was 0.619.
In the case of GUUCCGUUGGCGUAAUGGUAACGUGUCUCCCUCCUAAGGAGAAGCCUGCGGGUUCGAGUCCCAUACGGAACG [C24U A45C G63A], the yeast fitness is reported as 0.601.
With GUUCCGUUGGCGUAAUGGUAACGUGUCUCCCUCCUAAGGAGAAGCCAGCGGGUUCGAGUCCCAUACGGAACG [C24U A45C U47A G63A] the yeast fitness was ≤ 0.5.
Work on GUUCCGUUGGCGUAAUGGUAACGUGUCUCCCUCCUAAGGAGAAGGCUGCGGGUUCGAGUCCCGUACGGUACG [C24U A45G A69U] yielded a yeast fitness of 0.888.
With GUUCCGUUGGCGUAAUGGUAACGUGUCUCCCUCCUAAGGAGAAGACUGCGGGUUCGCGUCUCGUACGGAACG [C24U A57C C61U] the yeast fitness was ≤ 0.5.
GUUCCGUUGGCGUAAUGGUAACGUGUCUCCCUCCUAAGGAGAAGACUGCGGGUUCGAGUCCCGUCCGGAACG [C24U A65C] showed a yeast fitness of 0.739.
In the case of GUUCCGUUGGCGUAAUGGUAACGUGUCUCCCUCCUAAGGAGAAGACUGCGGGUUCGAGUCCCGUACGGACCG [C24U A70C], the yeast fitness is reported as 1.04.
With GUUCCGUUGGCGUAAUGGUAACGUGUAUCCCUCCUAAGGAGAAGACUGCGGGUUCGAGUCCCGUACGGAACG [C24U C27A] the yeast fitness was 0.882.
GUUCCGUUGGCGUAAUGGUAACGUGUGUCCCUCCUAAGGAGAAGACUGCGGGUUGGAGUCCCGUACGAAACG [C24U C27G C55G G68A] showed a yeast fitness of 0.526.
For GUUCCGUUGGCGUAAUGGUAACGUGUGUCCCCCCUAAGGAGAAGACUGCGGGUUCGAGUCCCGUUCGGAACG [C24U C27G U32C A65U], the yeast fitness was ≤ 0.5.
In the case of GUUCCGUUGGCGUAAUGGUAACGUGUCUACCUCCUGAGGAGAAGACUGCGGGUUGGAGUCCCGUACGGACCG [C24U C29A A36G C55G A70C], the yeast fitness is reported as ≤ 0.5.
With GUUCCGUUGGCGUAAUGGUAACGUGUCUACCUUCUAAGGAGAAGACUGCGGGUUCGAGUCCCGUACGGAACG [C24U C29A C33U] the yeast fitness was ≤ 0.5.
In the case of GUUCCGUUGGCGUAAUGGUAACGUGUCUGCUUCCUAAGGAGAAGACUGCGGGUUCGAGUCCCGAACGGAACG [C24U C29G C31U U64A], the yeast fitness is reported as ≤ 0.5.
For GUUCCGUUGGCGUAAUGGUAACGUGUCUUCCUCCUAAGGAGAAGAUUGCGGGUUCGAGUCCCGUACGGAACG [C24U C29U C46U], the yeast fitness was 0.554.
